How the values were obtained:
Type in all cases: functional
NCI-H226 [1] = assay: Cytotoxicity against human NCI-H226 cells assessed as cell growth at 10^-5 M after 48 hrs by SRB assay; conditions: NCI-H226, 48 h, read-out: Activity
SF-295 [2] = assay: Cytotoxicity against human SF295 cells assessed as cell growth at 10^-5 M after 48 hrs by SRB assay; conditions: SF-295, 48 h, read-out: Activity
[3] = Cytotoxicity against human NCI-ADR-RES cells assessed as cell growth at 10^-5 M after 48 hrs by SRB assay; conditions: read-out: Activity
CAKI-1 = assay: Cytotoxicity against human Caki1 cells assessed as cell growth at 10^-5 M after 48 hrs by SRB assay; conditions: CAKI-1, 48 h, read-out: Activity
Procedure, shortened: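 NCI-60 screen: lines kept in RPMI 1640 with 5% FBS, seeded at 5000–40,000 cells/well by doubling time, preincubated 24 h at 37 °C in 5% CO2. Time-zero plates TCA-fixed at drug addition. DMSO stocks diluted in medium, 48 h exposure. Fixation in cold TCA (final 10% adherent, 16% suspension), 0.4% SRB stain, solubilised in 10 mM Tris base, A515. Percent growth computed against control and time-zero.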

SW-620 = assay: Growth inhibition of human SW620 cells after 48 hrs by SRB assay; conditions: SW-620, 48 h
Procedure, shortened: (§1)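 Adherent NCI-60 lines grown in RPMI 1640 with 5% FBS, seeded at 5000–40,000 cells/well, and preincubated 24 h at 37 °C, 5% CO2. Compound, stocked in DMSO, given either once at 10^-5 M or at five 10-fold dilutions for 48 h. Cells fixed with cold TCA (final 10%), stained with 0.4% SRB, and read at 515 nm. GI50 taken as 50% reduction in net protein increase versus time-zero and control plates.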

SF-295 [4] = assay: Growth inhibition of human SF295 cells after 48 hrs by SRB assay; conditions: SF-295, 48 h; procedure, shortened: as §1
SK-MEL-28 = assay: Growth inhibition of human SK-MEL-28 cells after 48 hrs by SRB assay; conditions: SK-MEL-28, 48 h; procedure, shortened: as §1
A498 = assay: Growth inhibition of human A498 cells after 48 hrs by SRB assay; conditions: A498, 48 h
Procedure, shortened: (§2)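 Same 48 h NCI-60 five-dose SRB protocol. Adherent lines were fixed with cold TCA at 10% final; suspension lines such as CCRF-CEM were fixed with 16% final TCA. Stain was 0.4% SRB in 1% acetic acid for 10 min, solubilized in 10 mM Tris base and read at 515 nm. GI50 came from log concentration–growth curves, solving [(Ti−Tz)/(C−Tz)]×100 = 50.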

RXF 393 = assay: Growth inhibition of human RXF393 cells after 48 hrs by SRB assay; conditions: RXF 393, 48 h; procedure, shortened: as §1
DU-145 = assay: Growth inhibition of human DU145 cells after 48 hrs by SRB assay; conditions: DU-145, 48 h; procedure, shortened: as §2
[5] = Growth inhibition of human […] cells after 48 hrs by SRB assay
SR = assay: Cytotoxicity against human SR cells assessed as cell growth at 10^-7 M after 48 hrs by SRB assay; conditions: read-out: Activity
NCI-H226 [6] = assay: Cytotoxicity against human NCI-H226 cells assessed as cell growth at 10^-7 M after 48 hrs by SRB assay; conditions: NCI-H226, 48 h, read-out: Activity
SF-268 = assay: Cytotoxicity against human SF268 cells assessed as cell growth at 10^-7 M after 48 hrs by SRB assay; conditions: SF-268, 48 h, read-out: Activity
LOX IMVI = assay: Cytotoxicity against human LOXIMVI cells assessed as cell growth at 10^-4 M after 48 hrs by SRB assay; conditions: read-out: Activity
UACC-62 = assay: Cytotoxicity against human UACC62 cells assessed as cell growth at 10^-4 M after 48 hrs by SRB assay; conditions: UACC-62, 48 h, read-out: Activity
SK-OV-3 = assay: Cytotoxicity against human SKOV3 cells assessed as cell growth at 10^-4 M after 48 hrs by SRB assay; conditions: SK-OV-3, 48 h, read-out: Activity
MDA-MB-231 [7] = assay: Cytotoxicity against human MDA-MB-231 cells assessed as cell growth at 10^-4 M after 48 hrs by SRB assay; conditions: MDA-MB-231, 48 h, read-out: Activity
MDA-MB-231 [8] = assay: Cytotoxicity against human MDA-MB-231 cells assessed as cell growth at 10^-7 M after 48 hrs by SRB assay; conditions: MDA-MB-231, 48 h, read-out: Activity
[9] = Cytotoxicity against human Hs 578T cells assessed as cell growth at 10^-7 M after 48 hrs by SRB assay; conditions: read-out: Activity
Procedure, shortened: (§3)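 NCI-60 five-dose screen. Cells were grown in RPMI 1640 with 5% FBS and seeded at 5000–40,000 cells/well according to doubling time. They were pre-incubated 24 h at 37 °C in 5% CO₂, and time-zero (Tz) plates were TCA-fixed at drug addition. Five 10-fold dilutions of DMSO stock were applied for 48 h. Read-out was SRB staining, 515 nm absorbance, with percent growth calculated versus Tz and untreated control.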

T47D = assay: Cytotoxicity against human T47D cells assessed as cell growth at 10^-7 M after 48 hrs by SRB assay; conditions: read-out: Activity
Malme-3M = assay: Cytotoxicity against human MALME-3M cells assessed as cell growth at 10^-8 M after 48 hrs by SRB assay; conditions: read-out: Activity
UACC-257 = assay: Cytotoxicity against human UACC257 cells assessed as cell growth at 10^-8 M after 48 hrs by SRB assay; conditions: UACC-257, 48 h, read-out: Activity
OVCAR-3 = assay: Cytotoxicity against human OVCAR3 cells assessed as cell growth at 10^-8 M after 48 hrs by SRB assay; conditions: OVCAR-3, 48 h, read-out: Activity
UO-31 = assay: Cytotoxicity against human UO31 cells assessed as cell growth at 10^-8 M after 48 hrs by SRB assay; conditions: UO-31, 48 h, read-out: Activity
HCC 2998 = assay: Cytotoxicity against human HCC2998 cells assessed as cell growth at 10^-6 M after 48 hrs by SRB assay; conditions: HCC 2998, 48 h, read-out: Activity; procedure, shortened: as §3
KM12 = assay: Cytotoxicity against human KM12 cells assessed as cell growth at 10^-6 M after 48 hrs by SRB assay; conditions: KM12, 48 h, read-out: Activity
NCI-H226 [10] = assay: Growth inhibition of human NCI-H226 cells after 48 hrs by SRB assay; conditions: NCI-H226, 48 h; procedure, shortened: as §1
HT-29 = assay: Growth inhibition of human HT-29 cells after 48 hrs by SRB assay; conditions: HT-29, 48 h; procedure, shortened: as §1
[11] = read-out: LC50 (the source's name)

SMILES: COc1ccc(-c2nn3cc(-c4ccc(O)cc4O)nc3s2)cc1
- growth at 10 µM (NCI-H226 [1]): -11%
- growth at 10 µM (SF-295 [2]): 3%
- growth at 10 µM [3]: 15%
- growth at 10 µM (CAKI-1): 8%
- GI50 (SW-620): 3.96 µM
- TGI (SW-620): > 100 µM
- CC50 (SW-620; [11]): > 100 µM
- GI50 (SF-295 [4]): 2.16 µM
- TGI (SF-295 [4]): 15.1 µM
- CC50 (SF-295 [4]; [11]): > 100 µM
- GI50 (SK-MEL-28): 2.14 µM
- TGI (SK-MEL-28): 12.4 µM
- CC50 (SK-MEL-28; [11]): > 100 µM
- GI50 (A498): 0.365 µM
- LC50 (concentration giving 50% net cell kill) (A498): > 100 µM
- TGI (A498): 2.56 µM
- GI50 (RXF 393): 1.09 µM
- LC50 (RXF 393): 5.74 µM
- TGI (RXF 393): 2.5 µM
- GI50 (DU-145): 4.37 µM
- LC50 (lethal concentration 50) (DU-145): > 100 µM
- TGI (DU-145): > 100 µM
- GI50 [5]: 1.92 µM
- growth at 0.1 µM (SR): 85%
- growth at 0.1 µM (NCI-H226 [6]): 88%
- growth at 0.1 µM (SF-268): 96%
- growth at 100 µM (LOX IMVI): -4%
- growth at 100 µM (UACC-62): -72%
- growth at 100 µM (SK-OV-3): -50%
- growth at 100 µM (MDA-MB-231 [7]): -19%
- growth at 0.1 µM (MDA-MB-231 [8]): 99%
- growth at 0.1 µM [9]: 93%
- growth at 0.1 µM (T47D): 89%
- growth at 0.01 µM (Malme-3M): 87%
- growth at 0.01 µM (UACC-257): 92%
- growth at 0.01 µM (OVCAR-3): 102%
- growth at 0.01 µM (UO-31): 84%
- growth at 1 µM (HCC 2998): 78%
- growth at 1 µM (KM12): 86%
- GI50 (NCI-H226 [10]): 1.43 µM
- TGI (NCI-H226 [10]): 6.95 µM
- CC50 (NCI-H226 [10]; [11]): > 100 µM
- GI50 (HT-29): 2.95 µM
- LC50 (concentration killing 50% of cells) (HT-29): > 100 µM
- TGI (HT-29): 20.2 µM

Reference: ChEMBL document CHEMBL2146441, “2,6-Disubstituted imidazo[2,1-b][1,3,4]thiadiazoles: search for anticancer agents” (2012)
